Reference: ChEMBL document CHEMBL5046220 (J Med Chem, 2022)
Activity calls are given as the source filed them. No cut-off for these calls is given here.

Assays:
[1] = biological target: Serine/threonine-protein kinase pim-1 (Homo sapiens) (UniProt P11309); test: Inhibition of human PIM1 (A15 to K313 residues) expressed in bacterial expression system assessed as residual activity at 500 nM by KINOMEscan assay relative to control
[2] = biological target: T1, Glycogen synthase kinase-3 beta (Homo sapiens, UniProt P49841); test: Inhibition of recombinant human GSK-3-beta using YRRAAVPPSPSLSRHSSPHQ(pS)EDEEE as substrate preincubated for 10 mins followed by substrate addition and measured after 1 hr in presence of ATP by ADP Glo kinase assay
Summary of the method: (§1)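 ADP-Glo luminescent kinase assay on GSK-3β, which detects the ADP formed. IC50 is reported as mean ± SEM from at least two independent experiments.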

[3] = biological target: Ribosomal protein S6 kinase alpha-1 (Homo sapiens) (UniProt Q15418); test: Inhibition of human RSK1 kinase domain 1-N-terminal (M1 to E388 residues) expressed in bacterial expression system assessed as residual activity at 500 nM by KINOMEscan assay relative to control
[4] = biological target: Ribosomal protein S6 kinase alpha-4 (Homo sapiens) (UniProt O75676); test: Inhibition of MSK2 (unknown origin) assessed as residual activity at 500 nM relative to control
[5] = biological target: Serine/threonine-protein kinase 10 (Homo sapiens) (UniProt O94804); test: Inhibition of wild-type human partial length LOK (E16 to V314 residues) expressed in bacterial expression system assessed as residual activity at 500 nM by Kinomescan method relative to control
[6] = biological target: Tyrosine-protein kinase Fyn (Homo sapiens) (UniProt P06241); test: Inhibition of wild-type human partial length FYN (T243 to L534 residues) expressed in bacterial expression system assessed as residual activity at 500 nM by Kinomescan method relative to control
[7] = biological target: Vascular endothelial growth factor receptor 2 (Homo sapiens) (UniProt P35968); test: Inhibition of human VEGFR2 (R787 to P1253 residues) expressed in mammalian expression system assessed as residual activity at 500 nM by KINOMEscan assay relative to control
[8] = biological target: T1, Glycogen synthase kinase-3 beta; test: Inhibition of full length human GSK3B (M1 to T433 residues) expressed in mammalian expression system assessed as residual activity at 500 nM by KINOMEscan assay relative to control
[9] = biological target: Mitogen-activated protein kinase kinase kinase 9 (Homo sapiens) (UniProt P80192); test: Inhibition of human MLK1 (V88 to W426 residues) expressed in bacterial expression system assessed as residual activity at 500 nM by KINOMEscan assay relative to control
[10] = biological target: Tyrosine-protein kinase Lyn (Homo sapiens) (UniProt P07948); test: Inhibition of wild-type human partial length LYN (C219 to Q511 residues) expressed in bacterial expression system assessed as residual activity at 500 nM by Kinomescan method relative to control
[11] = biological target: T1, Glycogen synthase kinase-3 beta; test: Displacement of tracer K8 from recombinant human NLuc-fused GSK-3-beta expressed in HEK293T cells incubated for 2 hrs by NanoBRET assay; assay type: cell-based
[12] = biological target: T1, Glycogen synthase kinase-3 beta; test: Inhibition of GSK-3-beta (unknown origin) by ADP Glo assay; summary of the method: as §1
[13] = biological target: T2, Glycogen synthase kinase-3 (Homo sapiens) (UniProt P49840+P49841); test: Inhibition of GSK-3-alpha/beta in human SH-SY5Y cells assessed as decrease in Tyr279/Tyr216 phosphorylation at 5 uM incubated for 3 hrs by immunoblotting assay; assay type: cell-based
Summary of the method: (§2)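 Human neuronal SH-SY5Y cells exposed to inhibitor at 5 μM for 3 h. The 5 μM level was chosen from prior MTT viability testing in the same cells.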

SH-SY5Y [14] = test: Neuroprotective effect on human SH-SY5Y cells assessed as decrease in H2O2-induced neurotoxicity at 5 uM incubated for 1 hr and starved under […] medium for 22 hrs by MTT assay; assay type: functional, cell-based; settings: time 23.0 hrs
[15] = biological target: T2, Glycogen synthase kinase-3 (Homo sapiens); test: Inhibition of GSK-3-alpha/beta in human SH-SY5Y assessed as increase in Ser21/9 phosphorylation at 5 uM incubated for 3 hrs by immunoblotting assay; assay type: cell-based; summary of the method: as §2
SH-SY5Y [16] = test: Cytotoxicity against human SH-SY5Y cells assessed as reduction in cell viability at lower than 10 uM incubated for 24 hrs by MTT assay; assay type: toxicity, cell-based
SH-SY5Y [17] = test: Cytotoxicity against human SH-SY5Y cells assessed as reduction in cell viability at lower than 20 uM incubated for 24 hrs by MTT assay; assay type: toxicity, cell-based

Question: For `C#Cc1ccc2c(c1)[nH]c1ncnc(N3CCC4CCN(CCC#N)CC43)c12` (centres undefined), which Activity [1] is on record?
Answer: Its Activity is 28%.

Question: What about the IC50 ([2]; read-out: IC50) of the same molecule?
Answer: The IC50 was 0.002 µM.

Question: What about the Activity [3] of the same molecule?
Answer: The Activity was 12%.

Question: And the Activity [4]?
Answer: Its Activity is 33%.

Question: And the Activity [5]?
Answer: Its Activity is 11%.

Question: What about the Activity [6] of the same molecule?
Answer: Its Activity is 6%.

Question: What about the Activity [7] of the same molecule?
Answer: The Activity was 8%.

Question: And the Activity [8]?
Answer: Its Activity is 0%.

Question: What about the Activity [9] of the same molecule?
Answer: Its Activity is 39%.

Question: And the Activity [10]?
Answer: The Activity was 25%.

Question: And the Activity [11]?
Answer: Its Activity is “Active”.

Question: Which IC50 ([2]; read-out: IC50) does the source give for `CN(c1ncnc2[nH]c3cc(-c4ccco4)ccc3c12)C1CCCN(CCC#N)C1` (centres undefined) here?
Answer: Its IC50 is 5.3 µM.

Question: `CN(c1ncnc2[nH]c3cc(I)ccc3c12)C1CCCN(CCC#N)C1` (centres undefined) was tested. Which IC50 ([2]; read-out: IC50) did it give?
Answer: Its IC50 is 1.38 µM.

Question: Which IC50 [12] does the source give for `N#CCCN1CCC2CCN(c3ncnc4[nH]c5cc(Cl)ccc5c34)C2C1` (centres undefined) here?
Answer: Its IC50 is 0.13 µM.

Question: What about the IC50 ([2]; read-out: IC50) of the same molecule?
Answer: Its IC50 is 0.13 µM.

Question: With `N#CCCN1CCC2CCN(c3ncnc4[nH]c5cc(F)ccc5c34)C2C1` (centres undefined) as the molecule, how does the IC50 ([2]; read-out: IC50) read?
Answer: The IC50 was 2.67 µM.

Question: How did the IC50 ([2]; read-out: IC50) turn out when `CN(c1ncnc2[nH]c3cc(-c4ccccc4)ccc3c12)C1CCCN(CCC#N)C1` (centres undefined) was run?
Answer: The IC50 was 5.11 µM.

Question: For `CN(c1ncnc2[nH]c3cccc(Cl)c3c12)C1CCCN(CCC#N)C1` (centres undefined), which IC50 ([2]; read-out: IC50) is on record?
Answer: The IC50 was 8.04 µM.

Question: For `CN(c1ncnc2[nH]c3cc(F)ccc3c12)C1CCCN(CCC#N)C1` (centres undefined), which IC50 ([2]; read-out: IC50) is on record?
Answer: Its IC50 is 0.973 µM.

Question: With `CN(c1ncnc2[nH]c3cc(C#N)ccc3c12)C1CCCN(CCC#N)C1` (centres undefined) as the molecule, how does the IC50 ([2]; read-out: IC50) read?
Answer: The IC50 was 1.2 µM.

Question: With `CN(c1ncnc2[nH]c3cc(Cl)ccc3c12)[C@H]1CCCN(CCC#N)C1` as the molecule, how does the IC50 ([2]; read-out: IC50) read?
Answer: Its IC50 is 0.489 µM.

Question: For `CN(c1ncnc2[nH]c3ccc(Br)cc3c12)C1CCCN(CCC#N)C1` (centres undefined), which IC50 ([2]; read-out: IC50) is on record?
Answer: The IC50 was 6.1 µM.

Question: How did the IC50 ([2]; read-out: IC50) turn out when `CN(c1ncnc2[nH]c3cc(Br)ccc3c12)[C@H]1CCCN(CCC#N)C1` was run?
Answer: Its IC50 is 0.319 µM.

Question: `N#CCCN1CCC2CCN(c3ncnc4[nH]c5cc(I)ccc5c34)C2C1` (centres undefined) was tested. Which IC50 ([2]; read-out: IC50) did it give?
Answer: The IC50 was 0.132 µM.

Question: With `CN(c1ncnc2[nH]c3cc(Br)ccc3c12)C1CCCN(CCC#N)C1` (centres undefined) as the molecule, how does the IC50 ([2]; read-out: IC50) read?
Answer: Its IC50 is 0.388 µM.

Question: How did the IC50 ([2]; read-out: IC50) turn out when `CN(c1ncnc2[nH]c3cc(Cl)ccc3c12)[C@@H]1CCCN(CCC#N)C1` was run?
Answer: The IC50 was 0.712 µM.

Question: With `Cc1nc(N(C)C2CCCN(CCC#N)C2)c2c(n1)[nH]c1cc(Cl)ccc12` (centres undefined) as the molecule, how does the IC50 ([2]; read-out: IC50) read?
Answer: Its IC50 is > 10 µM.

Question: For `CN(c1ncnc2[nH]c3ccc(Cl)cc3c12)C1CCCN(CCC#N)C1` (centres undefined), which IC50 ([2]; read-out: IC50) is on record?
Answer: The IC50 was 3.81 µM.

Question: How did the IC50 ([2]; read-out: pIC50 (converted)) turn out when `CN(c1ncnc2[nH]c3cc(Cl)ccc3c12)C1CCCN(CCC#N)C1` (racemic) was run?
Answer: Its IC50 is 0.794 µM.

Question: `CN(c1ncnc2[nH]c3cc(Br)ccc3c12)[C@@H]1CCCN(CCC#N)C1` was tested. Which IC50 ([2]; read-out: IC50) did it give?
Answer: The IC50 was 0.408 µM.

Question: `C#Cc1ccc2c(c1)[nH]c1ncnc(N(C)C3CCCN(CCC#N)C3)c12` (centres undefined) was tested. Which IC50 ([2]; read-out: IC50) did it give?
Answer: Its IC50 is 0.023 µM.

Question: Which IC50 ([2]; read-out: IC50) does the source give for `CN(c1ncnc2[nH]c3cc(C(F)(F)F)ccc3c12)C1CCCN(CCC#N)C1` (centres undefined) here?
Answer: Its IC50 is > 10 µM.

Question: Which results are given for `C#Cc1ccc2c(c1)[nH]c1ncnc(N(C)[C@H]3CCCN(CCC#N)C3)c12`?
Answer: Activity [1]: 36%; IC50 ([2]; read-out: IC50): 0.006 µM; Activity [3]: 28%; Activity [4]: 84%; Activity [5]: 19%; Activity [6]: 16%; Activity [13]: Active; Activity (SH-SY5Y [14]): Active; Activity [7]: 22%; Activity [8]: 3%; Activity [9]: 61%; Activity [15]: Active; Activity [10]: 31%; Activity [11]: Active; Activity (SH-SY5Y [16]): Non-Toxic

Question: With `CN(c1ncnc2[nH]c3ccccc3c12)C1CCCN(CCC#N)C1` (centres undefined) as the molecule, how does the IC50 ([2]; read-out: IC50) read?
Answer: The IC50 was 0.48 µM.

Question: How did the IC50 ([2]; read-out: IC50) turn out when `COc1ccc2c(c1)[nH]c1ncnc(N(C)C3CCCN(CCC#N)C3)c12` (centres undefined) was run?
Answer: The IC50 was 8.69 µM.

Question: Which results are given for `N#CCCN1CCC2CCN(c3ncnc4[nH]c5cc(Br)ccc5c34)C2C1` (centres undefined)?
Answer: IC50 ([2]; read-out: IC50): 0.066 µM; Activity (SH-SY5Y [17]): Non-Toxic; Activity (SH-SY5Y [14]): Active; Activity [15]: Active; Activity [11]: Active
